The list is not random: actives were taken first. Their share in the collection is about 2.9%.
proKLK7 act: activators of human kallikrein-7 zymogen. P49862. purified proKLK7, EDANS-DABCYL substrate fluorescence; 100% is mature enzyme control, 0% vehicle. activation, % at 7 µM. 0.9% of 370,000 active. AID 652039;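 active means activation above the mean of all tested compounds plus 3 SD, computed per campaign excluding outliers beyond control limits, cut at about 13% in these data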
Target sequence (P49862 whole entry, looked up): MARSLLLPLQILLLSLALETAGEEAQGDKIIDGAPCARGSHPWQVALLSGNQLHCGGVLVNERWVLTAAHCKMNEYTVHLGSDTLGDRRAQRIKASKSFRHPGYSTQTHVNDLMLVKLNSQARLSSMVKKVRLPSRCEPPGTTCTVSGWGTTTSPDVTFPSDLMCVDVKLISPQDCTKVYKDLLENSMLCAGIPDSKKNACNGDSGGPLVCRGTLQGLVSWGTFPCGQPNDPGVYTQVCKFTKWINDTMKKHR
Tn6 DDE FP: DD(E)-Tn6 binding inhibition, primary FP screen; P02675; inhibition, % at 8.3 µM; 0.21% of 370,000 active; Fibrin DD(E) TRITC-Tn6 fluorescence polarization displacement; AID 720509;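 active means inhibition above a per-campaign cutoff: mean of compounds within control limits plus 3 SD, cut at about 15% in these data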
Target sequence (P02675 whole entry, looked up): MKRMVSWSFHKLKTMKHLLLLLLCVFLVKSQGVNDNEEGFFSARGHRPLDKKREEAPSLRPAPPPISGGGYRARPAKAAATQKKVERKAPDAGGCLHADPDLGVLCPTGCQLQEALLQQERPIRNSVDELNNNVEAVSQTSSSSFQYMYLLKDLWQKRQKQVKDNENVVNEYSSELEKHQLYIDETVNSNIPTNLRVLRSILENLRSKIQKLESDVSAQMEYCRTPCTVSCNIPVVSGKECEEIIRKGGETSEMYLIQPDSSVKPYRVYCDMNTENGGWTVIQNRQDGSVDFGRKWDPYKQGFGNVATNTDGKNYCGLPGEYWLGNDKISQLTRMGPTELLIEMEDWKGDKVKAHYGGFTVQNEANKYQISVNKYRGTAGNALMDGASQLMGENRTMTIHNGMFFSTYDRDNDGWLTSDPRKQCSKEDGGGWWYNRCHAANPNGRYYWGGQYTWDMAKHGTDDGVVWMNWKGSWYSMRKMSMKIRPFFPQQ
CRFR2-BP antag: blocks CRF-induced signaling of the CRF-BP/CRF-R2 complex | HEK293 CRF-R2/CRF-BP, CRF-induced calcium fluorescence | inhibition, % at 11.8 µM | 0.59% of 350,000 active;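 active means inhibition of the ligand-induced calcium signal above about 50% at the single tested concentration, limit read from the data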
Tn7 DDE FP: inhibitors of Tn7 peptide binding to human fibrin DD(E); inhibition, % at 8.3 µM; P02675; AID 720508; FP displacement of FITC-Tn7 peptide from fibrin DD(E); 0% = median of compound wells per plate; 0.13% of 370,000 active;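 active means inhibition above the mean of compounds falling within the control limits plus 3 SD of them, cut at about 14% in these data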
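Assay system: Fibrin-DD(E) protein isolated from polymerized human fibrin clots; read-out basis: percent inhibition; medium: Tris/NaCl/CaCl2 buffer, pH 7.8; signal: FP measurement; incubation: 10 min plus 3 h, room temperature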
CRFBP-R2 agonist: CRF-BP/CRF-R2 complex agonism; HEK293 CRF-R2/CRF-BP, calcium dye fluorescence (FLIPR); percent of saturating CRF peptide response; activation, % at 13.2 µM; 0.46% of 350,000 active; AID 588473;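 active means activation of at least 50%, plus an integration ratio under a set limit after plate pattern correction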
NRP1-CendR mod: NRP-1/CendR interaction modulation; 0.85% of 360,000 active; inhibition, % at 25 µM; FAM-RPARPAR peptide binding to NRP-1, fluorescence polarization;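 active means inhibition or corrected inhibition above about 18%, plus a signal ratio from 0.5 to 1.5, limit read from the data, passing the limit was not always enough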
Of the large screens only hits and unclear results are named; the others gave an inactive call.

CCN1CCCCC(NC(=O)COCc2ccccc2)C1=O (stereo not drawn)	none (no result: CRFR2-BP antag, CRFBP-R2 agonist, NRP1-CendR mod)
O=C(CCCOc1ccccc1)N1CCc2ccccc2C1	none
O=C(NCc1ccc(F)cc1)c1cccc(S(=O)(=O)N2CCCC2)c1	none
c1ccc(CNC2CCC23CCC(c2ccccc2)CC3)cc1 (stereo not drawn)	none (no result: CRFR2-BP antag, CRFBP-R2 agonist, NRP1-CendR mod)
Cc1ccc(-n2c(SCc3cccc4ccccc34)nnc2-c2ccccn2)cc1	none (no result: CRFR2-BP antag, CRFBP-R2 agonist, NRP1-CendR mod)
COC(=O)[C@@]12CCCCN1[C@H](c1ccc(-c3ccc(OC)cc3)cc1)[C@@H]1C(=O)N(C)C(=O)[C@@H]12	none
Cc1cc(N=NC(=O)c2ccccc2O)c2ccccc2c1O	CRFR2-BP antag 51
NC(=O)C1CCN(C(=O)C2CCC(=O)N(CC3CCCCC3)C2)CC1 (stereo not drawn)	NRP1-CendR mod 18.2
Cc1nc2ccc(S(=O)(=O)NCC(=O)NC(C)c3ccccc3)cc2s1 (stereo not drawn)	none
Cc1ccc(C(=O)NC2CC3CCC(C2)N3Cc2ccco2)cc1 (stereo not drawn)	none
O=C(COC(=O)C(Cc1ccccc1)NC(=O)c1cccs1)NCc1ccccc1 (stereo not drawn)	none
Cc1cc(C(=O)N[C@@H](c2ccccc2)[C@]2(C)C[C@H]2[C@@H](C)C(=O)Nc2ccc3ccccc3c2)no1	NRP1-CendR mod 21.7
CCCCCCCCNS(=O)(=O)/C=C/c1ccccc1CNC(=O)OC(C)(C)C	none (no result: CRFR2-BP antag, CRFBP-R2 agonist, NRP1-CendR mod)
O=C(CSc1ccc(-c2ccncc2)nn1)N1CCN(c2ccccc2)CC1	CRFR2-BP antag 63
COc1cc(C(=O)NNC(=S)NC(=O)c2ccccc2C)cc(OC)c1OC	none
CCN(C(=O)CCc1nnc2ccc(N3CCC4(CC3)OCCO4)nn12)c1ccccc1	CRFR2-BP antag 51.8
CCNC(=O)Nc1ccc2c(c1)C(=O)N(C)[C@H]1CC[C@H](CC(=O)N[C@H](C)c3ccccc3)O[C@@H]1CO2	none (no result: CRFR2-BP antag, CRFBP-R2 agonist, NRP1-CendR mod)
Cn1ccc(C(=O)Nc2sc3c(c2C(N)=O)CCCCC3)n1	CRFR2-BP antag 78.3
COC(=O)[C@@]12CCCCC3=C1N(CCC3)C(=O)[C@H]2CC(=O)NCc1ccc(OC)c(OC)c1	none (no result: CRFR2-BP antag, CRFBP-R2 agonist, NRP1-CendR mod)
CCCCCCCCSc1nnc2[nH]c(=O)cc(N)n12	none
COc1cc(/C=N/NC(=O)c2cccnc2)ccc1OCC(=O)Nc1ccccc1Cl	none
COC(=O)C1=C(C)N(C)C(C)=C(C(=O)OC)C1c1ccc(C(=O)OC)cc1	none
COC(=O)c1cc(-c2cccc(OC(F)(F)F)c2)c(=O)n2c1CCC2	none (no result: CRFR2-BP antag, CRFBP-R2 agonist, NRP1-CendR mod)
CC(C)CCN(C)C1CCN(C(=O)Nc2ccc3c(c2)OCO3)CC1	none (no result: CRFR2-BP antag, CRFBP-R2 agonist, NRP1-CendR mod)
COc1ccc(NC(=O)Nc2ccc(Br)cn2)cc1	NRP1-CendR mod 24
Cn1c(=O)c2[nH]c(SCC(=O)NCCc3cccc(F)c3)nc2n(C)c1=O	none (no result: CRFR2-BP antag, CRFBP-R2 agonist, NRP1-CendR mod)
O=C(O)c1ccc(S(=O)(=O)/N=C2\C=C(Nc3ccccc3F)C(=O)c3ccccc32)cc1	NRP1-CendR mod 19.0
O=C1CC(c2ccccc2)CN1S(=O)(=O)c1ccccc1 (stereo not drawn)	CRFR2-BP antag 65
O=C(Nc1ccc(Cl)cn1)c1cccc(S(=O)(=O)N2CCCC2)c1	CRFR2-BP antag 58.3
COc1cc(CN2CCN(Cc3ccc(SC)cc3)CC2)cc(OC)c1O	NRP1-CendR mod 23
COC(=O)C1CN(Cc2ccc(F)cc2)CCS(=O)(=O)N1Cc1ccc(C)cc1 (stereo not drawn)	none (no result: CRFR2-BP antag, CRFBP-R2 agonist, NRP1-CendR mod)
CN(Cc1ccccc1)C(=O)OCc1cn(Cc2ccccc2)nn1	none (no result: CRFR2-BP antag, CRFBP-R2 agonist, NRP1-CendR mod)
COc1ccc(C=Nn2c(-c3ccc(F)cc3)n[nH]c2=S)cc1OCc1ccccc1	none (no result: CRFR2-BP antag, CRFBP-R2 agonist, NRP1-CendR mod)
Cc1ccc(N=Cc2sc(O)c3ccccc23)c(C)c1	none
CCN(Cc1ccccc1)C(=O)c1cc(S(=O)(=O)N2CCOCC2)ccc1N1CCCC1	none
C[C@@H]1C=CCCO[C@]12C(=O)Nc1ccccc12	none (no result: CRFR2-BP antag, CRFBP-R2 agonist, NRP1-CendR mod)
COc1cccc2c1NC(C(=O)O)C1CC=CC21 (stereo not drawn)	NRP1-CendR mod 42 (no result: proKLK7 act, Tn6 DDE FP, Tn7 DDE FP)
COc1ccccc1N1C(C)=CC(=C(C#N)c2nc3ccccc3s2)C=C1C	CRFBP-R2 agonist 109
Cc1ccc(S(=O)(=O)NCC(=O)N(CC(=O)NCc2ccco2)Cc2ccccc2)cc1	CRFBP-R2 agonist 55.1
COc1ccc(CCNC(=O)C(=O)NCC2OCCN2S(=O)(=O)c2ccc(OC)cc2)cc1 (stereo not drawn)	CRFR2-BP antag 64
Cc1cc(C)c2oc(=O)cc(CN3CCCCC3)c2c1	none
O=C(Nc1ccc2[nH]ccc2c1)c1cc(-c2ccc(Cl)cc2)nc2ccccc12	none (no result: CRFR2-BP antag, CRFBP-R2 agonist, NRP1-CendR mod)
COC(=O)C1CN(Cc2cn(Cc3ccc(F)cc3)nn2)CCS(=O)(=O)N1Cc1ccc(OC)cc1 (stereo not drawn)	none (no result: CRFR2-BP antag, CRFBP-R2 agonist, NRP1-CendR mod)
COC(=O)[C@@]12CCCCN1[C@H](c1ccc(-c3ccc4c(c3)OCO4)cc1)[C@H]1C(=O)N(C)C(=O)[C@H]12	NRP1-CendR mod 29.7
COc1ccccc1NC(=O)CSc1nnc(CNC(=O)c2ccco2)o1	CRFR2-BP antag 66
COc1ccc(/C=C2/SC(=S)N(c3ccc(S(=O)(=O)Nc4nccs4)cc3)C2=O)cc1	none
CC(C)N1CCN(Cc2nc(-c3ccccc3)cs2)CC1CCO (stereo not drawn)	CRFR2-BP antag 82
C[C@H]1[C@@H](NC(=O)Cc2ccsc2)CC[C@@]23CCCN2C(=O)CCC[C@@H]13	none (no result: proKLK7 act, CRFR2-BP antag, CRFBP-R2 agonist, NRP1-CendR mod)
CC(C)N1CCc2c(sc(NC(=O)C(F)F)c2-c2nc3ccccc3s2)C1	none (no result: proKLK7 act, CRFR2-BP antag, CRFBP-R2 agonist, NRP1-CendR mod)
COc1cc2nc(/C=C/c3ccc(N(C)C)cc3)sc2cc1SC	CRFBP-R2 agonist 332
CCCCCCCCNS(=O)(=O)CCNCc1ccc(OC)cc1	CRFR2-BP antag 115
COc1ccc(-c2cc(C(=O)OCC(=O)c3ccc(C)c([N+](=O)[O-])c3)c3ccccc3n2)cc1	none
CN(C)c1nc(NCc2ccccc2)nc(SCC(=O)Nc2ccccc2Cl)n1	CRFR2-BP antag 58
Cc1nnc(C)n1/N=C/c1cccs1	CRFR2-BP antag 55.1
CCCN1CCS(=O)(=O)N(Cc2cn(Cc3ccc(F)cc3)nn2)C(C(=O)OC)C1 (stereo not drawn)	none (no result: CRFR2-BP antag, CRFBP-R2 agonist, NRP1-CendR mod)
COC(=O)[C@@]12CCCCC3=C1N(CCC3)C(=O)[C@H]2CC(=O)NCc1ccc(C)o1	none (no result: CRFR2-BP antag, CRFBP-R2 agonist, NRP1-CendR mod)
CC1(OC(=O)CCc2ccccc2)C(=O)C=C2C=C(c3ccc(C#N)cc3)N(C3CCCCC3)C=C2C1=O (stereo not drawn)	none
CC(=O)N1CC(C)Sc2ccc(S(=O)(=O)NC3CCCCC3C)cc21 (stereo not drawn)	NRP1-CendR mod 20.7
COc1ccc(NC(=O)c2ccccc2NC(=O)c2ccco2)c(OC)c1	none
CCOc1ccccc1OCC(=O)NN1Cc2ccccc2C1=N	NRP1-CendR mod 19

From PubChem BioAssay
